This series can be described thus: Toxicity liver stage against HepG2, at 10uM. Type of series: cell-based. Further details: test concentration 10 uM, cell line HepG2-A16-CD81EGFP. The settings on record: human, HepG2-A16-CD81EGFP cells; read-out: INHIBITION
The gist of the method:
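Uninfected HepG2-A16-CD81EGFP cells, 3 × 10^3 per well, 1536-well, plated on prespotted compound at 10 μM final, parasite-free screening media added to match infected plates; puromycin 10 μM positive, DMSO 0.5% negative; run in parallel with 48 h PbLuc assay at 37 °C, 5% CO2; viability by CellTiter-Glo luminescence, normalized to controls.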
Consider `OC1CCCOC12CCN(Cc1nnc(-c3cccnc3)o1)CC2` (stereo not drawn), for which the cytotoxicity at 10 µM was determined as 4.49%.

As to `CC(=O)N1CCCC1c1cccc(Oc2ccccc2F)n1` (stereo not drawn), the cytotoxicity at 10 µM is -2.53%.

As to `Cc1noc(C)c1C(=O)N1CCCN(C)c2ccc(Cl)cc21`, the cytotoxicity at 10 µM worked out at 4.61%.

On to `Cc1ccc2nc(NCCN3CCOCC3)n(C)c(=O)c2c1`, for which the cytotoxicity at 10 µM was 9.26%.

In the case of `Cn1ncc(N2CCC(CNC3Cc4ccccc4C3)C2)cc1=O` (stereo not drawn), the cytotoxicity at 10 µM was -6%.

As for `CN1CC2(CCN(CCOCCO)CC2)CC(c2ccccc2)C1=O` (stereo not drawn), the cytotoxicity at 10 µM was -9.88%.

Regarding `CC(C)NC1CCc2c(ccc(=O)n2CCN(C)C)C1` (stereo not drawn), the cytotoxicity at 10 µM was -1.7%.

With `Cc1cc(C)n(CC(C)CNC(=O)[C@@H](C)NC(=O)OC(C)(C)C)n1` (stereo partly drawn), the cytotoxicity at 10 µM was -4.25%.

As to `COCC(=O)N1C[C@H]2CCC[C@@]2(COC)C1`, the cytotoxicity at 10 µM was found to be 5.93%.

On to `Cc1cc(N(C)CCN(C)C)n2nc(C)cc2n1`, for which the cytotoxicity at 10 µM came out at 7.77%.

Turning to `Cc1nc(C)n(CC2CCCCN2CC(=O)NCc2ccccn2)n1` (stereo not drawn), the cytotoxicity at 10 µM came to 2.07%.

In the case of `CN(C)c1nc(N)nc(CN2CCC(c3ccccc3)CC2)n1`, the cytotoxicity at 10 µM came out at 7.36%.

Turning to `CC(C)n1nc2c(cc1=O)CN(CC1CCCCO1)CC2` (stereo not drawn), the cytotoxicity at 10 µM was found to be 14.5%.

Turning to `CS(=O)(=O)c1ccc(CN2CCCCC2c2ccc(F)cc2)cc1` (stereo not drawn), the cytotoxicity at 10 µM came out at 6.04%.

For `NS(=O)(=O)Cc1ccc(CNC(=O)NCC2CCOC2)cc1` (stereo not drawn), the cytotoxicity at 10 µM came to 1.18%.

As to `c1ccc(CC2CCN(Cc3ccnc(-c4cccnc4)n3)CC2)cc1`, the cytotoxicity at 10 µM was 6.36%.

With `Cc1noc(NCc2ccc(F)cc2F)n1`, the cytotoxicity at 10 µM is -4.49%.

Consider `Cc1noc(C)c1CN(C)C(=O)C1CCCc2ccccc21` (stereo not drawn), for which the cytotoxicity at 10 µM turned out to be 2.45%.

Take `Cc1cnn(C2CN(Cc3nc(-c4ccco4)no3)C2)c1`: the cytotoxicity at 10 µM was -14.6%.

With `COCCN1CCC2(COCc3c(C)nc(N(C)C)nc32)C1` (stereo not drawn), the cytotoxicity at 10 µM is -132%.

For the compound `C=C(C)CN1CCCC(NS(C)(=O)=O)C1` (stereo not drawn), the cytotoxicity at 10 µM came to 4.21%.

Consider `CCN1Cc2ccccc2CC2(CCN(CC3CCC3)CC2)C1=O`, for which the cytotoxicity at 10 µM is 4.15%.

For the compound `CCOc1ccccc1C(=O)N1CCCC(c2nccn2CCOC)C1` (stereo not drawn), the cytotoxicity at 10 µM turned out to be 1.1%.

As for `CNC(=O)[C@@H](c1ccccc1F)N1CCC[C@H]1C(=O)NC1CC1`, the cytotoxicity at 10 µM was -5.84%.

On to `COCCN(C)C[C@H]1C[C@H](CO)CN(C(=O)c2ccn(C)c(=O)c2)C1`, for which the cytotoxicity at 10 µM was -2.75%.

For `Cn1nnc2c1CCN(C(C(=O)N1CCCCC1)c1ccccc1)C2` (stereo not drawn), the cytotoxicity at 10 µM is -2.56%.

In the case of `Cc1nc(CN2CCC3(CC2)CCN(C(=O)c2cscn2)C3)cs1`, the cytotoxicity at 10 µM is -71.9%.

As to `Cc1cccc(COC2COC3(CCN(Cc4ccoc4)CC3)C2)n1` (stereo not drawn), the cytotoxicity at 10 µM was -0.211%.

In the case of `Cc1ccccc1CN(Cc1ccc(S(C)(=O)=O)cc1)CC(C)C`, the cytotoxicity at 10 µM was determined as 16.6%.

For `CCS(=O)(=O)N1CCC(Nc2c(Cl)cccc2C#N)CC1`, the cytotoxicity at 10 µM is -0.85%.

Consider `CC(Cn1ccnc1)NC(=O)NCc1ccccn1` (stereo not drawn), for which the cytotoxicity at 10 µM was -6.66%.

In the case of `COCC(NC(=O)c1ccoc1C)c1cccc(C(F)(F)F)c1` (stereo not drawn), the cytotoxicity at 10 µM is -5.95%.

`O=C(CCN1CCCN(c2nccs2)CC1)Nc1ccccc1`: the cytotoxicity at 10 µM came out at 10.5%.

For `CCS(=O)(=O)N1CCC2(CCN(Cc3ccc(C)o3)C2)C1` (stereo not drawn), the cytotoxicity at 10 µM was -116%.

On to `Cc1nc(CO[C@@H]2CN(Cc3ccc(F)cc3)[C@@H]3COC[C@@H]32)cs1`, for which the cytotoxicity at 10 µM was 5.42%.

With `CO[C@H]1CO[C@@]2(CCCN(C(=O)C3=CCCCC3)C2)C1`, the cytotoxicity at 10 µM was -9.95%.

Take `O=S1(=O)C[C@@H]2[C@H](C1)N(Cc1ccoc1)CCN2Cc1ccncc1`: the cytotoxicity at 10 µM was -0.452%.

With `Fc1ccc(OCCNC2CCN(Cc3ccncc3)CC2)c(F)c1`, the cytotoxicity at 10 µM was -11.1%.

Take `CCc1c(C(=O)N2CCCC(N(C)C)C2)cnn1C(C)(C)C` (stereo not drawn): the cytotoxicity at 10 µM was -0.088%.

As to `CC(Nc1nc(-c2ccccc2)nc2c1CCNCC2)c1nccs1` (stereo not drawn), the cytotoxicity at 10 µM is 2.49%.

On to `CN(Cc1cccc2ncccc12)C(=O)CCC(F)(F)F`, for which the cytotoxicity at 10 µM is -3.05%.

Consider `Cc1nc(N2CCN(C)CC2)ncc1C(=O)N1CCCCC1`, for which the cytotoxicity at 10 µM stood at 0.305%.

For the compound `CC(O)CN1CCN(C(=O)c2cnc(OC(C)C)c(Cl)c2)CC1` (stereo not drawn), the cytotoxicity at 10 µM was -19.5%.

In the case of `CC1CCN(c2ccc3c(-c4ncc(C(=O)O)s4)noc3c2)CC1`, the cytotoxicity at 10 µM worked out at 2.13%.

For `Nc1ncc(C(=O)N2CCCC(N)CC2)c(-c2ccccc2)n1` (stereo not drawn), the cytotoxicity at 10 µM is -132%.

Regarding `CN(C)C(=O)COCc1ncn2c1CN(c1ncc(F)cn1)CCC2`, the cytotoxicity at 10 µM came to 6.01%.

As for `CC1CCN(c2nc3cn(Cc4cccc(F)c4)c(=O)c-3c[nH]2)CC1`, the cytotoxicity at 10 µM came out at 4.52%.

In the case of `CC(C)NC(=O)c1ccc2c(c1)nc1n2CCN(C(C)C)C1`, the cytotoxicity at 10 µM was 3.54%.

Take `COc1ccc(Cl)cc1-c1cc(NC(=O)CNC(=O)C2CC2)[nH]n1`: the cytotoxicity at 10 µM was -3.61%.

For the compound `CN(C(=O)Cn1nnnc1C(C)(C)C)c1ccccc1`, the cytotoxicity at 10 µM is -48.4%.

Consider `OCC(O)CSCc1cn(-c2ccc(Cl)cc2)nn1` (stereo not drawn), for which the cytotoxicity at 10 µM came out at 3.2%.

Take `COc1ccc(CN2CCCC(N3CCCC3)C2)cc1Cn1cncn1` (stereo not drawn): the cytotoxicity at 10 µM amounted to 7.33%.

Take `CCN1CCCN(S(=O)(=O)c2cnc3onc(C)c3c2)CC1`: the cytotoxicity at 10 µM was 4.62%.

Take `CCn1cnnc1CNC(=O)N1CCN(c2cccc(C)c2)CC1`: the cytotoxicity at 10 µM was -3.42%.

Consider `O=C(NCCN1CCOCC1)NCC(O)c1cccc(F)c1` (stereo not drawn), for which the cytotoxicity at 10 µM was -9.24%.

Regarding `Cc1nc(-c2ccsc2)ccc1C(=O)O`, the cytotoxicity at 10 µM was -13.8%.

For the compound `Cc1cc(CNC(=O)c2cnoc2C)c(C)o1`, the cytotoxicity at 10 µM was -6.32%.

With `CCc1ncc(C(=O)N2CCN(Cc3ncccc3C)CC2)cn1`, the cytotoxicity at 10 µM was -4.68%.

On to `Cc1nnc(NC(=O)N2CCC(N3CCCCC3)CC2)s1`, for which the cytotoxicity at 10 µM turned out to be 7.15%.

For `Cn1nccc1C(=O)N1CCOC(Cc2cccnc2)C1` (stereo not drawn), the cytotoxicity at 10 µM is -7.95%.

As for `Cc1cc(C(C)(O)CNC(=O)OC(C)(C)C)c(C)o1` (stereo not drawn), the cytotoxicity at 10 µM is 10.5%.

As to `CCc1cc(C(=O)N2CCCC2c2nc(C)c(CC)c(O)n2)on1` (stereo not drawn), the cytotoxicity at 10 µM is -14.2%.

With `CCN(Cc1nccn1C)C(=O)c1ccc(NCC(C)C)nc1`, the cytotoxicity at 10 µM was -2.2%.

On to `COC1CCN(C(=O)CCn2ccc(=O)[nH]c2=O)CC1`, for which the cytotoxicity at 10 µM was -4.73%.

As to `Cc1ccc(CN2CCC3(CC2)CC3CN(C)Cc2cccnc2)o1` (stereo not drawn), the cytotoxicity at 10 µM was -3.76%.

As for `Cc1occc1C(=O)N1CCC2(CCC(C(=O)NCC3CC3)O2)CC1` (stereo not drawn), the cytotoxicity at 10 µM came out at 9.53%.

For `COC(=O)N1CCCCC1C(=O)N1CCCN(c2ccnc(C)c2)CC1` (stereo not drawn), the cytotoxicity at 10 µM was -3.76%.

On to `CN(C)c1nccc(N(C)Cc2ncnn2C)n1`, for which the cytotoxicity at 10 µM worked out at 6.09%.

Consider `NC(=O)CN1CCCN(C(=O)COc2cccc(F)c2)CC1`, for which the cytotoxicity at 10 µM is -1.97%.

On to `O=C(Nc1cc(Cl)ccn1)c1nc(N2CCCC2)ncc1Cl`, for which the cytotoxicity at 10 µM was -9.26%.

In the case of `CCN(Cc1ccncc1)c1cc(C2CCNCC2)nc(C)n1`, the cytotoxicity at 10 µM amounted to 4.34%.

Take `O=C(CN1CCC(c2ccccc2)CC1)NCc1cc2n(n1)CCNC2`: the cytotoxicity at 10 µM was found to be 3.03%.

As for `Cn1cnc2c1CCN(C(C(=O)N1CCCCC1)c1ccccc1)C2` (stereo not drawn), the cytotoxicity at 10 µM was -5.34%.

For the compound `CN1CCN(C[C@H]2OC[C@@H]3CCN(Cc4ccsc4)C[C@@H]32)CC1`, the cytotoxicity at 10 µM is -2.19%.

With `O=C(CN1CCc2c(ncn2C2CC2)C1)NC1CCN(C2CC2)CC1`, the cytotoxicity at 10 µM was -8.44%.

Consider `Cc1noc([C@@H]2C[C@H](NC(=O)Nc3ccccc3)CN2C)n1`, for which the cytotoxicity at 10 µM was -1.89%.

As to `c1cc(CN2CCc3cncnc3C2)c2c(c1)OCCO2`, the cytotoxicity at 10 µM is -3.67%.

Consider `CS(=O)(=O)CCC(=O)N1C[C@H]2CC[C@@H](C1)N(Cc1ccccn1)C2=O`, for which the cytotoxicity at 10 µM is 7.23%.

As for `CN1CCOC(CN(C(=O)CC2CCCC2)c2nccs2)C1` (stereo not drawn), the cytotoxicity at 10 µM was -3.78%.

Regarding `O=C(NCCCN1CCN(c2ncccn2)CC1)NCC1CCOC1` (stereo not drawn), the cytotoxicity at 10 µM was -56.6%.

Take `CCCc1cc(NC2CCc3nc(C(C)C)nn3C2)n2ncnc2n1` (stereo not drawn): the cytotoxicity at 10 µM was -1.41%.

For `Cc1nc(CN2CCCN(CCOc3cccc(C#N)c3)CC2)no1`, the cytotoxicity at 10 µM was -5.85%.

In the case of `Cc1cc(C)n(Cc2ccc(-c3noc(C(=O)NCCO)n3)cc2)n1`, the cytotoxicity at 10 µM is -9.45%.

For `Cn1ncc2c(NCCC34CCCN3CCC4)nc(C3CCCC3)nc21`, the cytotoxicity at 10 µM was -12.9%.

For `O=C(CCOCC(F)(F)F)N1CCCC(n2ccnc2)C1` (stereo not drawn), the cytotoxicity at 10 µM was -8.14%.

For the compound `CC(=O)N1CC(=O)N(c2ccccc2)CC12CCN(Cc1ccoc1)C2` (stereo not drawn), the cytotoxicity at 10 µM is -1.51%.

With `COC(=O)c1ccoc1CN(C)CC(=O)NC1CC1`, the cytotoxicity at 10 µM is -1.96%.

Consider `O=C(CNCc1ccccc1Cn1cccn1)Nc1cnccn1`, for which the cytotoxicity at 10 µM amounted to 8.11%.

As to `CC(Cn1cncn1)NCc1n[nH]c2c1CCCCC2` (stereo not drawn), the cytotoxicity at 10 µM is -4.39%.

For `CC[C@H](C)[C@H](NC(=O)c1cccc(-n2cnnn2)c1)C(=O)OC`, the cytotoxicity at 10 µM stood at 7.98%.

In the case of `Cc1cc(Cc2ccccc2)cc(C2CCCNC2)n1` (stereo not drawn), the cytotoxicity at 10 µM is -5.89%.

For the compound `CNC1CCN(C2CCN(c3ccc(-c4ccco4)cc3)CC2)CC1`, the cytotoxicity at 10 µM was -22.4%.

Turning to `CN1CC(=O)N(c2cccnc2)Cc2c(NC3CC3)ncnc21`, the cytotoxicity at 10 µM came to 5.28%.

With `CCn1c(C)nnc1SCCNC(=O)c1cnc(C(C)(C)C)nc1O`, the cytotoxicity at 10 µM was -6.14%.

As to `CCc1nnc(CN(CC)C(=O)C(C)n2ccnc2C(C)C)o1` (stereo not drawn), the cytotoxicity at 10 µM came to 6.23%.

Turning to `Nc1nc(CNc2nccc(CCC(F)(F)F)n2)cs1`, the cytotoxicity at 10 µM is -2.38%.

For `Cc1ccc(N2CCN(C(=O)COc3nccc(C)n3)CC2)nn1`, the cytotoxicity at 10 µM was -25.1%.

With `CSc1nnc(C2CCN(C(=O)N3CCOCC3)CC2)n1C(C)C`, the cytotoxicity at 10 µM was 3.8%.

These data come from ChEMBL document CHEMBL4513216, “Probing the Open Global Health Chemical Diversity Library for Multistage-Active Starting Points for Next-Generation Antimalarials” (ACS Infect Dis, 2020).
